Measurements reported in ChEMBL document CHEMBL2086304, “Synthesis and in vitro antimycobacterial and isocitrate lyase inhibition properties of novel 2-methoxy-2'-hydroxybenzanilides, their thioxo analogues and benzoxazoles” (Eur J Med Chem, 2012).
≈ marks a conversion by molar mass, not a printed value.

Assays:
Mycobacterium kansasii [1] = experiment: Antimycobacterial activity against isoniazid resistance Mycobacterium kansasii 225/80 after 21 days by micromethod; type: functional; settings: 225/80, 504 h
HepG2 = experiment: Cytotoxicity against human HepG2 cells after 24 hrs by CellTiter-96 cell viability assay; type: functional, cell-based; settings: HepG2, 24 h
In short: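 Hep G2 human hepatic cells (passage 12), 10,000 per well, grown 24 h at 37 °C, 5% CO2 in MEM with 1% glutamine, 10% FBS and 1% nonessential amino acids. Compounds in DMSO at eight increasing concentrations, quadruplicate, 24 h at 37 °C. Kit reagent added, 1.5 h at 37 °C, absorbance 490 nm. IC50 is the concentration reducing viability to 50% of control.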

Mycobacterium kansasii [2] = experiment: Antimycobacterial activity against isoniazid resistance Mycobacterium kansasii 225/80 after 14 days by micromethod; type: functional; settings: 225/80, 336 h
[3] = test system: Mycobacterium tuberculosis; experiment: Antimycobacterial activity against Mycobacterium tuberculosis 331/88 after 21 days by micromethod; type: functional; settings: 331/88, 504 h
In short: (§1)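 Inocula: M. tuberculosis My 331/88 at 10^-3 dilution, M. avium My 330/88 at 10^-5, M. kansasii My 235/80 and clinical isolate 6509/96 at 10^-4. Compounds added in DMSO at 1000 down to 0.5 (twofold series). Read at 14 and 21 days, plus 7 days for M. kansasii. MIC taken as lowest concentration inhibiting growth.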

[4] = Selectivity index, ratio of IC50 for human HepG2 cells to MIC for Mycobacterium tuberculosis 331/88 after 14 days; type: functional
In short: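 Cytotoxicity in Hep G2 cells (passage 12), 10,000 cells/well, in MEM with 10% FBS, 1% glutamine and 1% nonessential amino acids. Cells preincubated 24 h, 37 °C, 5% CO2. Compounds in DMSO at eight concentrations in quadruplicate, 24 h. MTS-type reagent added for 1.5 h, A490 read, IC50 taken at 50% viability. SI = this IC50 over the 14-day M. tuberculosis MIC.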

Mycobacterium avium [5] = experiment: Antimycobacterial activity against isoniazid resistance Mycobacterium avium 330/88 after 21 days by micromethod; type: functional; settings: 330/88, 504 h; in short: as §1
Mycobacterium kansasii [6] = experiment: Antimycobacterial activity against Mycobacterium kansasii 6509/96 clinical isolate after 14 days by micromethod; type: functional; settings: 6509/96, 336 h; in short: as §1
Mycobacterium kansasii [7] = experiment: Antimycobacterial activity against isoniazid resistance Mycobacterium kansasii 225/80 after 7 days by micromethod; type: functional; settings: 225/80, 168 h
Mycobacterium kansasii [8] = experiment: Antimycobacterial activity against Mycobacterium kansasii 6509/96 clinical isolate after 7 days by micromethod; type: functional; settings: 6509/96, 168 h; in short: as §1
Mycobacterium avium [9] = experiment: Antimycobacterial activity against isoniazid resistance Mycobacterium avium 330/88 after 14 days by micromethod; type: functional; settings: 330/88, 336 h; in short: as §1
[10] = test system: Mycobacterium tuberculosis; experiment: Antimycobacterial activity against Mycobacterium tuberculosis 331/88 after 14 days by micromethod; type: functional; settings: 331/88, 336 h; in short: as §1
Mycobacterium kansasii [11] = experiment: Antimycobacterial activity against Mycobacterium kansasii 6509/96 clinical isolate after 21 days by micromethod; type: functional; settings: 6509/96, 504 h; in short: as §1
[12] = molecular target: T1, Isocitrate lyase (Mycobacterium tuberculosis) (UniProt P9WKK7); experiment: Inhibition of Mycobacterium tuberculosis H37Rv isocitrate lyase expressed in Escherichia coli HB101 at 10 umol/L
T1 sequence (whole entry): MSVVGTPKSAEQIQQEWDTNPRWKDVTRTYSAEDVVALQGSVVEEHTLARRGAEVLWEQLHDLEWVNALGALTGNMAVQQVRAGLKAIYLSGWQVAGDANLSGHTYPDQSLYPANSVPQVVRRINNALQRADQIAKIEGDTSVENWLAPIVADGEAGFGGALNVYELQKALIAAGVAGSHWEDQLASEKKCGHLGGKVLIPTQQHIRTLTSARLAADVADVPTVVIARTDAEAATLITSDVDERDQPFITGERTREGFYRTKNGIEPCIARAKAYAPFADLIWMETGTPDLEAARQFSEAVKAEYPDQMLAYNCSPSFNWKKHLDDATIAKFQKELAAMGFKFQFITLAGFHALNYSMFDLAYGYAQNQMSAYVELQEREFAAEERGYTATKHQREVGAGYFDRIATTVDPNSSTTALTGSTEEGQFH
In short: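 Isocitrate lyase assayed per Dixon–Kornberg in 96-well format. Buffer: 50 mmol/L KH2PO4, 4 mmol/L MgCl2, 4 mmol/L phenylhydrazine, 12 mmol/L cysteine, pH 7.0. Glyoxylate phenylhydrazone read at 324 nm. Compounds added in DMSO, with DMSO-alone inhibition subtracted.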

Row | SMILES | MIC (Mycobacterium kansasii [1]) [µM] | IC50 (HepG2) [µM] | MIC (Mycobacterium kansasii [2]) [µM] | MIC [3] [µM] | Selectivity Index [4] | MIC (Mycobacterium avium [5]) [µM] | MIC (Mycobacterium kansasii [6]) [µM] | MIC (Mycobacterium kansasii [7]) [µM] | MIC (Mycobacterium kansasii [8]) [µM] | MIC (Mycobacterium avium [9]) [µM] | MIC [10] [µM] | MIC (Mycobacterium kansasii [11]) [µM] | inhibition [12] [%]
1 | COc1ccc(Cl)cc1C(=S)Nc1cc(Cl)c(Cl)cc1O | 62.5 (≈ 22.7 µg/mL) | 3.72 | 62.5 (≈ 22.7 µg/mL) | 32 (≈ 11.6 µg/mL) | 0.23 | 62.5 (≈ 22.7 µg/mL) | 32 (≈ 11.6 µg/mL) | 32 (≈ 11.6 µg/mL) | 16 (≈ 5.8 µg/mL) | 62.5 (≈ 22.7 µg/mL) | 16 (≈ 5.8 µg/mL) | 62.5 (≈ 22.7 µg/mL) | 9
2 | COc1ccc(Cl)cc1C(=S)Nc1cc(C(F)(F)F)ccc1O | 62.5 (≈ 22.6 µg/mL) | 5.86 | 62.5 (≈ 22.6 µg/mL) | 32 (≈ 11.6 µg/mL) | 0.18 | 62.5 (≈ 22.6 µg/mL) | 32 (≈ 11.6 µg/mL) | 32 (≈ 11.6 µg/mL) | 16 (≈ 5.79 µg/mL) | 62.5 (≈ 22.6 µg/mL) | 32 (≈ 11.6 µg/mL) | 32 (≈ 11.6 µg/mL) | 8
3 | COc1cc(Cl)ccc1C(=S)Nc1cc(Cl)ccc1O | 125 (≈ 41 µg/mL) | 8.49 | 62.5 (≈ 20.5 µg/mL) | 62.5 (≈ 20.5 µg/mL) | 0.14 | 32 (≈ 10.5 µg/mL) | 62.5 (≈ 20.5 µg/mL) | 16 (≈ 5.25 µg/mL) | 32 (≈ 10.5 µg/mL) | 32 (≈ 10.5 µg/mL) | 62.5 (≈ 20.5 µg/mL) | 125 (≈ 41 µg/mL) | 9
4 | COc1cc(Cl)ccc1C(=O)Nc1ccc(Br)cc1O | 125 (≈ 44.6 µg/mL) | 46.6 | 125 (≈ 44.6 µg/mL) | 125 (≈ 44.6 µg/mL) | 0.37 | 125 (≈ 44.6 µg/mL) | 125 (≈ 44.6 µg/mL) | 125 (≈ 44.6 µg/mL) | 125 (≈ 44.6 µg/mL) | 125 (≈ 44.6 µg/mL) | 125 (≈ 44.6 µg/mL) | 125 (≈ 44.6 µg/mL) | 0
5 | COc1ccc(Cl)cc1C(=O)Nc1ccc(Cl)cc1O | 62.5 (≈ 19.5 µg/mL) | 51.3 | 32 (≈ 9.99 µg/mL) | 4 (≈ 1.25 µg/mL) | 12.83 | 250 (≈ 78 µg/mL) | 16 (≈ 4.99 µg/mL) | 16 (≈ 4.99 µg/mL) | 8 (≈ 2.5 µg/mL) | 62.5 (≈ 19.5 µg/mL) | 4 (≈ 1.25 µg/mL) | 16 (≈ 4.99 µg/mL) | 10
6 | COc1ccc(Cl)cc1C(=S)Nc1ccc(Cl)cc1O | 62.5 (≈ 20.5 µg/mL) | 4.45 | 32 (≈ 10.5 µg/mL) | 32 (≈ 10.5 µg/mL) | 0.28 | 62.5 (≈ 20.5 µg/mL) | 32 (≈ 10.5 µg/mL) | 16 (≈ 5.25 µg/mL) | 32 (≈ 10.5 µg/mL) | 32 (≈ 10.5 µg/mL) | 16 (≈ 5.25 µg/mL) | 32 (≈ 10.5 µg/mL) | 0
7 | COc1ccc(Cl)cc1C(=S)Nc1cc(Br)ccc1O | 16 (≈ 5.96 µg/mL) | 8.74 | 16 (≈ 5.96 µg/mL) | 32 (≈ 11.9 µg/mL) | 0.55 | 32 (≈ 11.9 µg/mL) | 16 (≈ 5.96 µg/mL) | 8 (≈ 2.98 µg/mL) | 16 (≈ 5.96 µg/mL) | 32 (≈ 11.9 µg/mL) | 16 (≈ 5.96 µg/mL) | 32 (≈ 11.9 µg/mL) | 8
8 | COc1cc(Cl)ccc1C(=S)Nc1ccc(Cl)cc1O | 62.5 (≈ 20.5 µg/mL) | 5.11 | 32 (≈ 10.5 µg/mL) | 32 (≈ 10.5 µg/mL) | 0.32 | 32 (≈ 10.5 µg/mL) | 32 (≈ 10.5 µg/mL) | 16 (≈ 5.25 µg/mL) | 16 (≈ 5.25 µg/mL) | 32 (≈ 10.5 µg/mL) | 16 (≈ 5.25 µg/mL) | 32 (≈ 10.5 µg/mL) | 10
9 | COc1cc(Cl)ccc1C(=S)Nc1cc(Br)ccc1O | 62.5 (≈ 23.3 µg/mL) | 6.53 | 32 (≈ 11.9 µg/mL) | 32 (≈ 11.9 µg/mL) | 0.2 | 62.5 (≈ 23.3 µg/mL) | 32 (≈ 11.9 µg/mL) | 16 (≈ 5.96 µg/mL) | 32 (≈ 11.9 µg/mL) | 32 (≈ 11.9 µg/mL) | 32 (≈ 11.9 µg/mL) | 62.5 (≈ 23.3 µg/mL) | 0
10 | COc1cc(Cl)ccc1C(=O)Nc1cc(Cl)ccc1O | 125 (≈ 39 µg/mL) | 87 | 125 (≈ 39 µg/mL) | 125 (≈ 39 µg/mL) | 0.7 | 125 (≈ 39 µg/mL) | 62.5 (≈ 19.5 µg/mL) | 125 (≈ 39 µg/mL) | 16 (≈ 4.99 µg/mL) | 125 (≈ 39 µg/mL) | 125 (≈ 39 µg/mL) | 62.5 (≈ 19.5 µg/mL) | 0
